Ratio and GI50 data for 25 compounds are collected here from ChEMBL document CHEMBL1138002, “Synthesis and biological evaluation of thiazolidine-2,4-dione and 2,4-thione derivatives as inhibitors of translation initiation” (2004).

Holding throughout (format): functional
A short description of test [1]: Ratio of intensity of phosphorylation of phosphorylated eIF2a to the intensity of the total eIF2a was determined. In short, it runs like this: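 Cells exposed to drug at 5 µM; extracts analysed by Western blot with phospho-Ser51-specific rabbit anti-eIF2a and mouse monoclonal total eIF2a antibodies, quantified by infrared imaging. Phospho/total eIF2a intensity ratio normalized to DMSO; TRO positive, DMSO negative control; mean ± SD of three determinations.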

For test [2], the system named is A549. Kind of test: Inhibition of human lung cancer cell line (A549) growth by 50% in sulforhodamine-B assay. The procedure, abridged:
(§1)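 Human A549 lung cancer cells; growth inhibition read by sulforhodamine B assay, staining cellular protein content. GI50 taken as concentration needed to inhibit 50% of cell proliferation. DMSO negative control, troglitazone (TRO) positive control; mean ± SD from three determinations.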

The test system of test [3] is A549. Briefly: Inhibition of human lung cancer cell line (A549) by 50% in sulforhodamine B assay. In short, it runs like this: as §1
Background: The SRB assay estimates cell density from bound dye.

Broadly, the GI50 is the concentration giving 50% growth inhibition. Read a low GI50 as greater sensitivity of the cells.

With `CC(C)(C)c1ccc(OCc2ccccc2)c(/C=C2\SC(=S)NC2=O)c1`, in test [1], the Ratio was found to be 1.97. The GI50 in the test with A549 [2] turned out to be 7 µM.
On to `CC(C)(C)c1ccc(OCc2ccccc2)c(CC2SC(=O)NC2=O)c1` (stereo not given), for which, in the test with A549 [3], it took 12 µM to inhibit growth by half (GI50). In addition, in test [1], the Ratio came out at 0.79.
On to `O=C1NC(=O)/C(=C/c2cc([N+](=O)[O-])ccc2OCc2ccccc2)S1`, for which the Ratio in test [1] came to 0.89. Also, it took 14 µM to inhibit growth with A549 [2] by half (GI50).
`O=C1NC(=O)/C(=C/c2cc(F)ccc2OCc2ccccc2)S1`: the Ratio in test [1] was 0.72. In the test with A549 [2], the GI50 stood at 4 µM.
Take `O=C1NC(=S)S/C1=C\c1cc(N2CCCCC2)ccc1OCc1ccccc1`: in test [1], the Ratio came out at 0.75. Besides, growth with A549 [2] was halved (GI50) at 3 µM.
Consider `O=C1NC(=S)SC1Cc1cc(Cl)ccc1OCc1ccccc1` (stereo not given), for which the Ratio in test [1] was determined as 1.25. In the test with A549 [2], this compound registered a GI50 of 29 µM.
For the compound `COc1ccc(OCc2ccccc2)c(/C=C2\SC(=S)NC2=O)c1`, in test [1], the Ratio was determined as 0.94. In addition, the GI50 in the test with A549 [2] was found to be 7 µM.
With `O=C1NC(=S)S/C1=C\c1cc(-c2ccccc2)ccc1OCc1ccccc1`, the Ratio in test [1] came to 2.35. Also, the GI50 in the test on A549 [2] is 4 µM.
Consider `O=C1NC(=O)/C(=C/c2ccccc2OCc2ccccc2)S1`, for which the Ratio in test [1] amounted to 0.92. In the test with A549 [2], this compound showed a GI50 of 35 µM.
Consider `O=C1NC(=O)/C(=C/c2cc(Cl)ccc2OCc2ccccc2)S1`, for which the Ratio in test [1] turned out to be 4.52. In addition, the GI50 with A549 [2] turned out to be 5 µM.
In the case of `O=C1NC(=S)S/C1=C\c1ccccc1OCc1ccccc1`, in test [1], the Ratio stood at 1.17. The same compound yielded a GI50 in the test with A549 [2] of 13 µM.
In the same order, the values of `CC(C)(C)c1ccc(-c2ccc(OCc3ccccc3)c(/C=C3\SC(=S)NC3=O)c2)cc1` are 1.37 and 2 µM.
With `O=C1NC(=S)S/C1=C\c1cc(N2CCOCC2)ccc1OCc1ccccc1`, the Ratio in test [1] was 0.92. The compound also gave a 50% growth inhibitory concentration (GI50) with A549 [2] of 5 µM.
Consider `O=C1NC(=S)S/C1=C\c1cc(F)ccc1OCc1ccccc1`, for which the Ratio in test [1] came to 5.02. In addition, the GI50 with A549 [2] was found to be 9 µM.
As to `COc1ccc(OCc2ccccc2)c(/C=C2\SC(=O)NC2=O)c1`, the Ratio in test [1] worked out at 0.98. The compound also yielded a GI50 with A549 [2] of 14 µM.
For the compound `O=C1NC(=S)S/C1=C\c1cc(Br)ccc1OCc1ccccc1`, the Ratio in test [1] was 1.4. The compound further registered a GI50 in the test with A549 [2] of 7 µM.
In the test on A549 [3], `Cc1c(C)c2c(c(C)c1O)CCC(C)(COc1ccc(CC3SC(=O)NC3=O)cc1)O2` (stereo not given) [TROGLITAZONE] gave a GI50 of 15 µM. For the same compound, the Ratio in test [1] amounted to 2.12.
For the compound `O=C1NC(=S)S/C1=C\c1cc(Cl)ccc1OCc1ccccc1`, the Ratio in test [1] worked out at 1.76. Further, the GI50 with A549 [2] amounted to 5 µM.
Consider `O=C1NC(=O)/C(=C/c2cc(-c3ccccc3)ccc2OCc2ccccc2)S1`, for which the Ratio in test [1] was 0.76. Further, halving of growth in the test on A549 [2] (GI50) required 2 µM.
`CC(C)(C)c1ccc(OCc2ccccc2)c(/C=C2\SC(=O)NC2=O)c1`: the Ratio in test [1] came out at 6.98. Further, in the test on A549 [2], the GI50 worked out at 2 µM.
In the same order, the values of `Cc1ccc(OCc2ccccc2)c(/C=C2\SC(=O)NC2=O)c1` are 1.94 and 8 µM.
On to `Cc1ccc(OCc2ccccc2)c(/C=C2\SC(=S)NC2=O)c1`, for which the Ratio in test [1] turned out to be 4.15. This compound also showed a GI50 in the test on A549 [2] of 6 µM.
For `CC(C)(C)c1ccc(-c2ccc(OCc3ccccc3)c(/C=C3\SC(=O)NC3=O)c2)cc1`, in that order: 1.16 and 2 µM.
As to `O=C1NC(=S)S/C1=C\c1cc([N+](=O)[O-])ccc1OCc1ccccc1`, in test [1], the Ratio came to 3.49. Moreover, the GI50 in the test on A549 [2] was determined as 5 µM.
As for `O=C1NC(=O)/C(=C/c2cc(Br)ccc2OCc2ccccc2)S1`, the Ratio in test [1] was found to be 4.05. In addition, the GI50 in the test on A549 [2] worked out at 5 µM.
